In ChEMBL document CHEMBL5696442, “Discovery of type II inhibitors of TGFβ-activated kinase 1 (TAK1) and mitogen-activated protein kinase kinase kinase kinase 2 (MAP4K2)” (J Med Chem, 2015):
Active and inactive are the calls of the source. The calls are words filed in the database; no cut-off is given here.

Experiments:
[1] = target: Ribosomal protein S6 kinase beta-2 (Homo sapiens) (UniProt Q9UBS0); assay: Inhibition of p70S6Kb Lys2 labeling site in human Huh-7 cell lysate at 1 uM by KiNativ Profiling analysis relative to control; type: subcellular
[2] = target: Serine/threonine-protein kinase Nek7 (Homo sapiens) (UniProt Q8TDX7); assay: Inhibition of NEK7 Lys1 labeling site in human Huh-7 cells at 1 uM by KiNativ Profiling analysis relative to control; type: cell-based
[3] = tested on: Tyrosine-protein kinase ABL1 (Homo sapiens), P00519 [Y253F]; assay: Inhibition of phosphorylated ABL1 Y253F mutant (unknown origin) at 1 uM by Ambit Kinomescan binding assay relative to control; values are per cent of control
[4] = target: T1, Eukaryotic translation initiation factor 2-alpha kinase 3 (Homo sapiens) (UniProt Q9NZJ5); assay: Inhibition of PEK K2 labeling site in human Huh-7 cells at 10 uM by KiNativ Profiling analysis relative to control; type: cell-based
T1 sequence (whole entry): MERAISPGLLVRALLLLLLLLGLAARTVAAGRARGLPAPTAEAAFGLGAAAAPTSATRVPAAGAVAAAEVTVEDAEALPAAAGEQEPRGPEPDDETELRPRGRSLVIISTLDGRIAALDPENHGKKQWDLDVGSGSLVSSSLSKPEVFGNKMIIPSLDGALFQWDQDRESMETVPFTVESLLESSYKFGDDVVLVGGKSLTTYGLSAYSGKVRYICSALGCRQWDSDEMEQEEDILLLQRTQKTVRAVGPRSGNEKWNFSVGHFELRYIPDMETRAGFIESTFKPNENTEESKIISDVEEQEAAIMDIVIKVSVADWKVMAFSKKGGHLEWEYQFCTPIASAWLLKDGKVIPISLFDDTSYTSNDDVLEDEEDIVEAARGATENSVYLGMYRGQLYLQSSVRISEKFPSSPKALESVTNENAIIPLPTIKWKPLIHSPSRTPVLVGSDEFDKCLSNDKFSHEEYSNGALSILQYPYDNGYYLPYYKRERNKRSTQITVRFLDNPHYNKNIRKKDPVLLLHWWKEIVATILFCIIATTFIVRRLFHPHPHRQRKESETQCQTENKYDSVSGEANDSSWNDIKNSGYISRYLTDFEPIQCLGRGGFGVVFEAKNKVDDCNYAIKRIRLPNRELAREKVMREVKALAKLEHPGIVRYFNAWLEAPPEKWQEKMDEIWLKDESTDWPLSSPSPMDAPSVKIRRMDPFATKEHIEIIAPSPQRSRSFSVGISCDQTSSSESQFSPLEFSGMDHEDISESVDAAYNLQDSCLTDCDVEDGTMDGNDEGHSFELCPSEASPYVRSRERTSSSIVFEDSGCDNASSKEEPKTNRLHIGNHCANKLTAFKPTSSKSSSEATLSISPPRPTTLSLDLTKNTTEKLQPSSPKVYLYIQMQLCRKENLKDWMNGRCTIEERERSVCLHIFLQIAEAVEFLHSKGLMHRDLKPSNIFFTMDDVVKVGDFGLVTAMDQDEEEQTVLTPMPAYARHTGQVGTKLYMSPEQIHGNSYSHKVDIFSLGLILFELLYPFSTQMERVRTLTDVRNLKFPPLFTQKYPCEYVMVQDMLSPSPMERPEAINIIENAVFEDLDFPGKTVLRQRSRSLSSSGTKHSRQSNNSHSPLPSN

[5] = target: Ribosomal protein S6 kinase alpha-3 (Homo sapiens) (UniProt P51812); assay: Inhibition of RSK2 Domain 2 K1 labeling site in human Huh-7 cells at 1 uM by KiNativ Profiling analysis relative to control; type: cell-based
[6] = target: Rho-associated protein kinase 1 (Homo sapiens) (UniProt Q13464); assay: Inhibition of ROCK1 Lys2 labeling site in human A-375 cells at 0.5 uM by KiNativ Profiling analysis relative to control; type: cell-based
How it was run: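 Live A375 melanoma cells were treated with compound at 5 or 0.5 μM, then lysed. Lysates were labeled with a lysine-reactive ATP or ADP-biotin probe. Read-out was the compound's protection of kinase labeling sites from probe labeling (KiNativ).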

[7] = target: T2, Serine/threonine-protein kinase Nek1 (Homo sapiens) (UniProt Q96PY6); assay: Inhibition of NEK1 Lys2 labeling site in human A-375 cells at 5 uM by KiNativ Profiling analysis relative to control; type: cell-based
T2 sequence (whole entry): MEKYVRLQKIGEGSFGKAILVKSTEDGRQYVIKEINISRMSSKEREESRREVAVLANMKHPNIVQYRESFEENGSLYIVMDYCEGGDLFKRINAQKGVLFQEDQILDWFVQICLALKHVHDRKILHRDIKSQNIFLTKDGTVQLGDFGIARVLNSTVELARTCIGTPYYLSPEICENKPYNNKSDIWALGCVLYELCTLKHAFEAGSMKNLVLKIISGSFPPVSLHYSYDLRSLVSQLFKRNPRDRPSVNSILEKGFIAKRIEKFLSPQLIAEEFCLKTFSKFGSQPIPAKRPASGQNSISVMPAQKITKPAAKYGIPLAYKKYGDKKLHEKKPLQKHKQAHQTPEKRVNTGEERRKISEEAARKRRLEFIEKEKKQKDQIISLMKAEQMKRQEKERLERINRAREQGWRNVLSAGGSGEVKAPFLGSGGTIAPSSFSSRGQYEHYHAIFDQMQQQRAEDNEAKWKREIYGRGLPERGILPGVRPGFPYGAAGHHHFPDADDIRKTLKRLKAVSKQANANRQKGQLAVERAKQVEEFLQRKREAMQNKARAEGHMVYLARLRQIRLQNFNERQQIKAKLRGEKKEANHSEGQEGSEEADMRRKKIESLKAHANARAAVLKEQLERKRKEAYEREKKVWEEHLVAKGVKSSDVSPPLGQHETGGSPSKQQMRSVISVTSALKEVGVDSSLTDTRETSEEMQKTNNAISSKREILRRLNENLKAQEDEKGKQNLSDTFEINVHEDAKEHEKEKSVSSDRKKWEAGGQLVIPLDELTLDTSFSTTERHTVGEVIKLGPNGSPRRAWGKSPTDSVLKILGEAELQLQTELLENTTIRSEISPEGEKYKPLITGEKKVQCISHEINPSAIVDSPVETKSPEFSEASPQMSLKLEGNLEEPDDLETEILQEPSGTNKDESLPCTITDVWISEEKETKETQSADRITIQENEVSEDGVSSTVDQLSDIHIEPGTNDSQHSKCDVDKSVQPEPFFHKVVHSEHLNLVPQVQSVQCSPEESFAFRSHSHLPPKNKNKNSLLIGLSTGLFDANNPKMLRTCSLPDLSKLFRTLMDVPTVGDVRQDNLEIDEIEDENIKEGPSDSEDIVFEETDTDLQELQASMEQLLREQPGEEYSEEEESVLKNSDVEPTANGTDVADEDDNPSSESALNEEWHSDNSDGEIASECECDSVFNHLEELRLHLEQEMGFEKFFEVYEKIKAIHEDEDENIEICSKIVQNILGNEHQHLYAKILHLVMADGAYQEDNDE

Sequence of Serine/threonine-protein kinase Nek7 (Homo sapiens) (Q8TDX7 whole entry, looked up): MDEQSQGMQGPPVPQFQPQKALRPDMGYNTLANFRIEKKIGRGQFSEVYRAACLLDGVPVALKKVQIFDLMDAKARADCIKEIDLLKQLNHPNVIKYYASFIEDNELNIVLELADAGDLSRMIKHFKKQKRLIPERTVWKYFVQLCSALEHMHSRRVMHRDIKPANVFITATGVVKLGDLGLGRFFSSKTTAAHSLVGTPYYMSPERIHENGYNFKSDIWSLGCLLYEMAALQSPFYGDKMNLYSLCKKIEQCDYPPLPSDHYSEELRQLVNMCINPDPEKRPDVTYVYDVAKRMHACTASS
Sequence of Ribosomal protein S6 kinase beta-2 (Homo sapiens) (Q9UBS0 whole entry): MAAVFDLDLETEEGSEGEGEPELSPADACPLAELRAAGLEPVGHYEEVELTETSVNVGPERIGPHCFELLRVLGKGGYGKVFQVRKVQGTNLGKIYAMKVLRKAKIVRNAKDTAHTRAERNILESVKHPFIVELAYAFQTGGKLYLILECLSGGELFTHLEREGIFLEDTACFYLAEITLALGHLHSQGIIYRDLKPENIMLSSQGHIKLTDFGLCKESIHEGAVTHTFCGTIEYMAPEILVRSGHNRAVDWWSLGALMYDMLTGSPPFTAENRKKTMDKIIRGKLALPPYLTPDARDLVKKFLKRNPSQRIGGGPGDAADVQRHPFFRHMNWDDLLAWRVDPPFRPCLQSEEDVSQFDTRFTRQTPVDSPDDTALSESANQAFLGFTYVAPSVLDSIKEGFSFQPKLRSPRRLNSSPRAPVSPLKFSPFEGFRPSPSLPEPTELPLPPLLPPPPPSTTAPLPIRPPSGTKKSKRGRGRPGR
Sequence of Rho-associated protein kinase 1 (Homo sapiens) (Q13464 2-1354 limits assumed): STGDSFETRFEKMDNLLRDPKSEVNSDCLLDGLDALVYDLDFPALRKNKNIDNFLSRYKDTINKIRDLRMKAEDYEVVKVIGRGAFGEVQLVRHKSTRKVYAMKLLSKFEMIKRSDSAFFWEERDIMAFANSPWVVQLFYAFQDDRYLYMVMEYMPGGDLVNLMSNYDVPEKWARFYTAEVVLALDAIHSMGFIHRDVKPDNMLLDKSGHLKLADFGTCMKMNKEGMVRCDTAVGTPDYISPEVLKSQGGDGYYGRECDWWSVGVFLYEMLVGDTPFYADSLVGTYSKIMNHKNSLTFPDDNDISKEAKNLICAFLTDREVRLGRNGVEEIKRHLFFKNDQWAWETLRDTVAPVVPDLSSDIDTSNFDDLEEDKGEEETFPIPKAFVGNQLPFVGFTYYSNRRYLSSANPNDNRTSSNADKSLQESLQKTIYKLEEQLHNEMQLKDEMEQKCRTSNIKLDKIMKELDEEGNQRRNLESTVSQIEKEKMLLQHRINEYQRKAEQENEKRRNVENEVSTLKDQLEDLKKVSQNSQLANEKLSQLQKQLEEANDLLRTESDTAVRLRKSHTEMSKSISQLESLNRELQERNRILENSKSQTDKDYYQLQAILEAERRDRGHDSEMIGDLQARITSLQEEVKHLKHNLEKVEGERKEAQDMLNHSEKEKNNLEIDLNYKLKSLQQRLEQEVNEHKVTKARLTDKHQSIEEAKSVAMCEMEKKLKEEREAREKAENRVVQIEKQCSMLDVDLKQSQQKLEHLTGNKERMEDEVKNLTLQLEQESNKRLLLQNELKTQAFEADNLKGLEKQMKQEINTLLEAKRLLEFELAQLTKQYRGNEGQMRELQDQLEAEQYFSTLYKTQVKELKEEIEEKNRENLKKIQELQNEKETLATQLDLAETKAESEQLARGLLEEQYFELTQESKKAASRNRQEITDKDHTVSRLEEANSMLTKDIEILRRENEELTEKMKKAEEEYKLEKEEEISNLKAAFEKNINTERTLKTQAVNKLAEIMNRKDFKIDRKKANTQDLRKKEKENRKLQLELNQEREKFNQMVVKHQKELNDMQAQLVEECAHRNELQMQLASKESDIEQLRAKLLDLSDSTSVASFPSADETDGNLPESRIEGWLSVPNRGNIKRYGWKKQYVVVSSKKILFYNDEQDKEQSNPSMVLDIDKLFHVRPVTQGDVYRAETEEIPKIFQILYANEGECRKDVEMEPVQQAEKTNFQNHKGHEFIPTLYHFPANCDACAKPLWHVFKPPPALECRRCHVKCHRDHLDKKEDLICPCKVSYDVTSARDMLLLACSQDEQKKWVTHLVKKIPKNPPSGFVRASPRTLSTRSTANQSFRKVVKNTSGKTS
Sequence of Ribosomal protein S6 kinase alpha-3 (Homo sapiens) (P51812 whole entry, the tested form may be a part): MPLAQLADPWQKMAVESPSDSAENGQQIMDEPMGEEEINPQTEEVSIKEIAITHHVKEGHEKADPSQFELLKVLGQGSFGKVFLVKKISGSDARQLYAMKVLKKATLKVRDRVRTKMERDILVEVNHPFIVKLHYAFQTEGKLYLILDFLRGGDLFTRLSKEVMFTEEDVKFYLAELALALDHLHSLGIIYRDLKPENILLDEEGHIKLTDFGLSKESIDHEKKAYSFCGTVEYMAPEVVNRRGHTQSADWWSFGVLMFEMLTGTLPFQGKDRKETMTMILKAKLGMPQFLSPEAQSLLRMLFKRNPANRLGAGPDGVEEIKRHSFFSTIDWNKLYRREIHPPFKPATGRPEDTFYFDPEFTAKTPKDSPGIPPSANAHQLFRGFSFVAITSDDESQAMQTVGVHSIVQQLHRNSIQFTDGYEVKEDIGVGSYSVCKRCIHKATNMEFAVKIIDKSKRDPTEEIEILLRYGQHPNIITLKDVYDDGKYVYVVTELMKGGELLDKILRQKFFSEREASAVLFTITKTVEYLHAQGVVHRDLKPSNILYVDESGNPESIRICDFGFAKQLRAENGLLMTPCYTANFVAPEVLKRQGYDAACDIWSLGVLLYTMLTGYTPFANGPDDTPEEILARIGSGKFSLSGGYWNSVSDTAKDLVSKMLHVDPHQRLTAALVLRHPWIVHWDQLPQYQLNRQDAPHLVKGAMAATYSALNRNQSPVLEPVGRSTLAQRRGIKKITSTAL

Compound `CNc1cc(Oc2cc(C(=O)Nc3cc(N4CCN(C)CC4)cc(C(F)(F)F)c3)ccc2C)ncn1` has an inhibition [1] of -8.4% and an inhibition [2] of 7.6%.
For `CCN1CCN(Cc2ccc(NC(=O)c3ccc(C)c(/C=C/c4cnc5[nH]ccc5c4OC)c3)cc2C(F)(F)F)CC1`, the percent of control [3] was 0.75%.
With `CCN1CCN(Cc2ccc(NC(=O)c3ccc(C)c(Oc4ccnc5[nH]ccc45)c3)cc2C(F)(F)F)CC1` the inhibition [4] was “inactive”, the inhibition [5] was “inactive” and the inhibition [6] was 2.3%. The inhibition [7] was -7.1%.
